According to ChEMBL document CHEMBL5344432, “Identification of a Dual Autophagy and REV-ERB Inhibitor with in Vivo Anticancer Efficacy” (J Med Chem, 2024):
Activity calls are given as the source filed them. The calls are words filed in the database; no cut-off is given here.

Legend:
[1] = Tolerability in CD1 mouse assessed as reduction in body weight at 138 micromol/kg, ip measured after 2 days; type: toxicity, organism-based; details: in vivo, 48 h, dose 138 µmol/kg, time 2 day
Procedure, shortened: (§1)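 Body weight tracked in female CD1 mice under three regimens: 138 μmol/kg (62 mg/kg) ip daily, assessed after 2 days; 138 μmol/kg every other day over 8 days; 69 μmol/kg (31 mg/kg) daily over 8 days.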

[2] = Volume of distribution in CD1 mouse at 10 mg/kg, ip measured upto 24 hrs; type: ADME, organism-based; details: in vivo
Procedure, shortened: (§2)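 Female CD1 mice given a single 10 mg/kg ip dose. Plasma concentration–time profile analyzed by noncompartmental analysis for half-life and volume of distribution. A two-compartment model was also fitted.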

A-375 [3] = experiment: Cytotoxicity against human A-375 cells; type: functional
Procedure, shortened: (§3)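 Human cancer lines (A375, MDA-MB-231, OMM-1, UPMM-2, CAPAN-2, HepG2, HT-29, HCT116) treated up to 30 μM. CC50 derived from concentration–response viability plots. Mean ± SEM, n ≥ 6. Two-tailed unpaired t test used between compounds.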

[4] = Cmax in CD1 mouse at 10 mg/kg, ip measured upto 24 hrs; type: ADME, organism-based; parameters: dose 10 mg/kg, time < 24 hrs, route ip; details: in vivo; procedure, shortened: as §2
[5] = Metabolic stability in human liver microsomes assessed as parent compound remaining preincubated for 15 mins followed by UDPGA addition and measured after 2 hrs by LC-MS/MS analysis; type: ADME, Microsome; details: time 135 min, read-out: Stability
Procedure, shortened: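 Mouse and human liver microsomes incubated with UDPGA cofactor. Half-life and percent parent remaining at 120 min reported. Mean of at least two independent experiments, each in two technical replicates.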

[6] = Metabolic stability in human liver microsomes assessed as half life preincubated for 15 mins followed by NADPH addition and measured after 1 to 2 hrs by LC-MS/MS analysis; type: ADME, Microsome; details: liver microsomes, time 75-135 min
Procedure, shortened: (§4)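 Microsomal stability assessed in mouse, human, rat or dog liver microsomes with NADPH cofactor. Half-life and percent parent remaining at 60 and 120 min reported. Mean of at least two independent experiments, each in two technical replicates.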

Mus musculus = experiment: In vivo inhibition of REV-ERB in human A375 cells xenografted in NMRI-Foxn1nu mouse assessed as increase in BMAL1 gene expression at 30 mg/kg, ip administered for 2 days and measured after 48 hrs
[7] = Metabolic stability in rat liver microsomes assessed as parent compound remaining preincubated for 15 mins followed by NADPH addition and measured after 1 to 2 hrs by LC-MS/MS analysis; type: ADME, Microsome; details: time 75-135 min; procedure, shortened: as §4
[8] = Tolerability in CD1 mouse assessed as appearance of arched backs at 138 micromol/kg, ip; type: toxicity; details: in vivo, dose 138 µmol/kg
Procedure, shortened: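 Female CD1 mice given daily ip injections at 138 μmol/kg (62 mg/kg). Animals observed for arched backs and lethargy.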

[9] = Metabolic stability in human liver microsomes assessed as parent compound remaining preincubated for 15 mins followed by NADPH addition and measured after 2 hrs by LC-MS/MS analysis; type: ADME, Microsome; details: time 135 min, read-out: Stability; procedure, shortened: as §4
BT-474 = experiment: Induction of apoptosis in human BT-474 cells assessed as increase in cleaved PARP level after 24 hrs; type: functional, cell-based; details: dose 2.5-10 µM
Procedure, shortened: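 BT-474 cells treated at a range of concentrations. Apoptosis read out as caspase activity and as cleaved PARP protein by immunoblot.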

[10] = Metabolic stability in mouse liver microsomes assessed as half-life preincubated for 15 mins followed by UDPGA addition and measured after 2 hrs by LC-MS/MS analysis
[11] = Metabolic stability in mouse liver microsomes assessed as parent compound remaining preincubated for 15 mins followed by NADPH addition and measured after 2 hrs by LC-MS/MS analysis; type: ADME, Microsome; details: time 135 min, read-out: Stability; procedure, shortened: as §4
[12] = Metabolic stability in dog liver microsomes assessed as half life preincubated for 15 mins followed by NADPH addition and measured after 1 to 2 hrs by LC-MS/MS analysis; type: ADME, Canis lupus familiaris, Microsome; details: liver microsomes, time 75-135 min; procedure, shortened: as §4
Capan-2 = experiment: Cytotoxicity against human Capan-2 cells; type: functional; procedure, shortened: as §3
A-375 [13] = experiment: Antitumor activity against human A-375 cells xenografted in NMRI-Foxn1nu mouse assessed as effect on autophagy by measuring increase in GFP-LC3-II expression at 30 mg/kg, ip administered for 2 days by immunoblotting analysis; type: functional, organism-based; details: time 2.0 day
Procedure, shortened: (§5)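 Female NMRI-Foxn1nu mice bearing flank subcutaneous xenografts of GFP-LC3 reporter A375 cells, matched for tumor size, given 30 mg/kg ip or saline for 2 days. Euthanized 48 h after first injection. Tumor lysates immunoblotted with anti-LC3B for GFP-LC3-I and GFP-LC3-II. n = 3; unpaired two-tailed t test versus saline.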

[14] = Tolerability in CD1 mouse assessed as reduction in body weight at 138 micromol/kg, ip administered every other day for 8 days; type: toxicity, organism-based; details: in vivo, 192 h, dose 138 µmol/kg, time 8 day; procedure, shortened: as §1
HEK293 = experiment: Inhibition of REV-ERBbeta (unknown origin) transcription expressed in HEK293 cells harboring mutated RevRE incubated for 24 hrs by gaussia luciferase based assay; type: cell-based; details: Homo sapiens
Procedure, shortened: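 HEK-293 cells cotransfected with REV-ERBβ and a luciferase reporter bearing a mutated RevRE that REV-ERB cannot bind. Luciferase activity expressed as fold over DMSO vehicle. Mean ± SEM, n = 6.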

[15] = Cytotoxicity against HMECs; type: toxicity, cell-based, HMEC; details: human, HMEC cells
Procedure, shortened: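 BT-474 breast cancer cells and nontumorigenic HMECs treated 48 h with concentrations up to 30 μM. CC50 derived from concentration–response viability plots. Values >30 μM assigned when viability fell by less than 50% of vehicle at 30 μM. Mean ± SEM, n ≥ 3.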

A-375 [16] = experiment: Antitumor activity against human A-375 cells xenografted in NMRI-Foxn1nu mouse assessed as effect on autophagy by measuring increase in LC3-II/LC3-I ratio expression at 30 mg/kg, ip administered for 2 days by immunoblotting analysis; type: functional, organism-based; details: time 2.0 day; procedure, shortened: as §5
A375 (human) = experiment: Inhibition of autophagy in human A375 cells expressing EGFP-LC3B assessed as increase in SQSTM1 protein level at 2.5 uM after 24 hrs by immunoblotting analysis
[17] = Tolerability in CD1 mouse assessed as change in water intake at 69 micromol/kg, ip administered as 3 days on and 2 days off schedule and measured after 15 days; type: toxicity, organism-based; details: in vivo, dose 69 µmol/kg
Procedure, shortened: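 Female CD1 mice given 69 μmol/kg (31 mg/kg) ip, 3 days daily then 2 days off, or saline. Body weight, food intake and water intake monitored daily for 15 days. Weight expressed relative to the day before treatment (100%). Mean ± SEM, n = 3.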

[18] = Half life in CD1 mouse at 10 mg/kg, ip measured upto 24 hrs; type: ADME, organism-based; details: in vivo; procedure, shortened: as §2
[19] = Cytotoxicity against human UPMM-2 cells; type: functional; procedure, shortened: as §3
[20] = Toxicity in NMRI-Foxn1nu mouse xenografted with human A-375 cells assessed as reduction in body weight at 30 mg/kg, ip administered as 3 days on and 2 days off schedule and measured after 15 days; type: organism-based; details: in vivo, 360 h, time 15 day
Procedure, shortened: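 A375 xenograft-bearing female NMRI-Foxn1nu mice received 30 mg/kg ip or saline on a 3-days-on/2-days-off schedule. Body weight recorded daily to day 15, expressed relative to weight on the day before treatment (set to 100%). n = 8.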

Structure (SMILES): Fc1ccc(C2(NCc3ccc(F)c(CC4CCNCC4)c3)CCCC2)cc1
- Activity [1]: Toxic
- Vd [2]: 106.07 L/kg
- CC50 (A-375 [3]): 2.56 µM
- Cmax [4]: 280.23 ng/mL
- remaining at 2 h [5]: 95%
- half-life [6]: > 2 h
- inhibition (Mus musculus): Active
- Stability [7]: 98%
- Activity [8]: Non-Toxic
- remaining at 2 h [9]: 68%
- Activity (BT-474): Dose-Dependent Effect
- t1/2 at 2 h [10]: > 2 h
- remaining at 2 h [11]: 72%
- half-life [12]: > 1 h
- CC50 (Capan-2): 6.86 µM
- Activity (A-375 [13]): Active
- Activity [14]: Toxic
- inhibition (HEK293): inactive
- CC50 [15]: > 30 µM
- Activity (A-375 [16]): Active
- inhibition (A375 (human)): Active
- Activity [17]: Non-Toxic
- t1/2 [18]: 9.67 h
- CC50 [19]: 1.09 µM
- Activity [20]: Non-Toxic
